Legend:
Coagulation factor X [1] = biological target: T1, Coagulation factor X (Homo sapiens, UniProt P00742); assay: Inhibition of human factor 10a in presence of prothrombin at 25 degC
Procedure, shortened: (§1)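 Purified human factor Xa. […] Prothrombinase-type inhibition measured with prothrombin as substrate at 25 °C, and with saturating prothrombin at 37 °C. Values are averages of at least 2 determinations.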

Coagulation factor X [2] = biological target: T1, Coagulation factor X; assay: Inhibition of human factor 10a in presence of saturating prothrombin at 37 degC; procedure, shortened: as §1
[3] = biological target: Vitamin K-dependent protein C (Homo sapiens, UniProt P04070); assay: Inhibition of human activated protein C
Vitamin K-dependent protein C, sequence (P04070 43-197 limits assumed): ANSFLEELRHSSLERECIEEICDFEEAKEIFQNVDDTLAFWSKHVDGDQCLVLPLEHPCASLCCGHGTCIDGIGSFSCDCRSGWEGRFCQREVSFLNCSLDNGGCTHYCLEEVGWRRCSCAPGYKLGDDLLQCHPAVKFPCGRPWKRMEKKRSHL
Vitamin K-dependent protein C, sequence (P04070 212-461 limits assumed): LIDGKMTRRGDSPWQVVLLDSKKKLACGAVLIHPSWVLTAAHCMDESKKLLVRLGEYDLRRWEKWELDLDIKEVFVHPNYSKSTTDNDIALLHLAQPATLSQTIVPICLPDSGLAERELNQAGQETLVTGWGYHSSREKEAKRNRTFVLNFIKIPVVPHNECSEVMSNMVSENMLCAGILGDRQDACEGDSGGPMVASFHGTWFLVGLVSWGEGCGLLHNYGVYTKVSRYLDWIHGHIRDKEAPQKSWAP

Coagulation factor X [4] = biological target: T1, Coagulation factor X; assay: Inhibition of human factor 10a
Liver microsomes = assay: Metabolic stability in human liver microsomes assessed as microsomal intrinsic clearance rate; assay type: ADME, Microsome
Procedure, shortened: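 Human liver microsomes, 10-min incubation. Metabolic stability given as % compound remaining. Microsomal intrinsic clearance rate (nmol/min/mg) is based on the % remaining after 10 min.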

[5] = Cytotoxicity against HEK cells; assay type: cell-based; settings: Homo sapiens, HEK293
Coagulation factor XI = Coagulation factor XI (Homo sapiens, UniProt P03951); assay: Inhibition of human factor 11a
Coagulation factor XI, sequence (P03951 19-387 limits assumed): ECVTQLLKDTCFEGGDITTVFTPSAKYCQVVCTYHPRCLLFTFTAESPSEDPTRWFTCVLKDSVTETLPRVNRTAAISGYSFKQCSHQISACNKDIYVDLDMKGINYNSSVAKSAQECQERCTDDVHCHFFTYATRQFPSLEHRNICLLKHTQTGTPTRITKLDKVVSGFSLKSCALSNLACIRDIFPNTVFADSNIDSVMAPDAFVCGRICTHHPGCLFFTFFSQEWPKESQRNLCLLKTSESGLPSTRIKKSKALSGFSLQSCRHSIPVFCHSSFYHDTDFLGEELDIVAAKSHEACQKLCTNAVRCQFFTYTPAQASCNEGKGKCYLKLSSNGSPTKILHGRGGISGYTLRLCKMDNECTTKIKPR
Coagulation factor XI, sequence (P03951 388-625 limits assumed): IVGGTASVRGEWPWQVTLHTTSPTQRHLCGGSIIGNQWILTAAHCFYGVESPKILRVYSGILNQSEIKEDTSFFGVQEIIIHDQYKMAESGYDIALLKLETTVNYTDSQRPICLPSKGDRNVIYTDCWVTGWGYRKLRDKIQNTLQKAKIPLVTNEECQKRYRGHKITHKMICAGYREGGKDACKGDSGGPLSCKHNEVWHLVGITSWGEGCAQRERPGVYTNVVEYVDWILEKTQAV

Coagulation factor VII = biological target: T2, Coagulation factor VII (Homo sapiens, UniProt P08709); assay: Inhibition of human factor 7a
T2 sequence (P08709 whole entry): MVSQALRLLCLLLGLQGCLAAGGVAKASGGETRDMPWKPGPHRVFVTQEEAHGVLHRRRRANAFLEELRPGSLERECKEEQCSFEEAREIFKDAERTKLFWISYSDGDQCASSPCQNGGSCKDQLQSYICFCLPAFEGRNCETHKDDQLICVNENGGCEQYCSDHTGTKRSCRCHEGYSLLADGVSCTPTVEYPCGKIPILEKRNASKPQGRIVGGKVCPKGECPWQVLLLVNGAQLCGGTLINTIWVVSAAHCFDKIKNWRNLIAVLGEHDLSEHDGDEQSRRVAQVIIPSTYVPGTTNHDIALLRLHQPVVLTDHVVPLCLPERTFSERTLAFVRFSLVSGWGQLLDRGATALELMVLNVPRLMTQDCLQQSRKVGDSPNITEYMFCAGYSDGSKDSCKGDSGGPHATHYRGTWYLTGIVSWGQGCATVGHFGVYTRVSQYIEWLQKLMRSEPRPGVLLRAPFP

[6] = Inhibition of human chymotrypsin
Plasma kallikrein = Plasma kallikrein (Homo sapiens, UniProt P03952); assay: Inhibition of human plasma kallikrein; assay type: cell-free
Plasma kallikrein, sequence (P03952 20-390 limits assumed): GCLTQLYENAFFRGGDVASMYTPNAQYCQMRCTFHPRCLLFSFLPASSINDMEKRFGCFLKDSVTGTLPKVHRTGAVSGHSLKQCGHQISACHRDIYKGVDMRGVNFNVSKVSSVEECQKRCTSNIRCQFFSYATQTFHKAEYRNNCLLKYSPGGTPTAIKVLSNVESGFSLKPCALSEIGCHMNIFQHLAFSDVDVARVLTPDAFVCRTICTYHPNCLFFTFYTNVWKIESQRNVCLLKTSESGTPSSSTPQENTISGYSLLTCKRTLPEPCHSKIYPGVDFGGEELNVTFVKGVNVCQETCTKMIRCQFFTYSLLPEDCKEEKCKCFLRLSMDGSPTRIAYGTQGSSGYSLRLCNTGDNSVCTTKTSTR
Plasma kallikrein, sequence (P03952 391-638 limits assumed): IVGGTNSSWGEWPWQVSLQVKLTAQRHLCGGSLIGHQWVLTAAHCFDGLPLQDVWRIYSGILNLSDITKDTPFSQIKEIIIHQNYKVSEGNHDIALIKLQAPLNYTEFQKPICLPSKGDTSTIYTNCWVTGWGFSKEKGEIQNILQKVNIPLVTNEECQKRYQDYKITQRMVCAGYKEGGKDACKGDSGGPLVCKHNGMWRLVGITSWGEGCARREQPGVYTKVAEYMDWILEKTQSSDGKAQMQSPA

Trypsin = Trypsin (Homo sapiens, UniProt P07477+P07478+P35030); assay: Inhibition of human trypsin; assay type: protein assay
Prothrombin = Prothrombin (Homo sapiens, UniProt P00734); assay: Inhibition of human thrombin
Plasminogen = Plasminogen (Homo sapiens, UniProt P00747); assay: Inhibition of human Plasmin
Plasminogen, sequence (P00747 97-580 limits assumed): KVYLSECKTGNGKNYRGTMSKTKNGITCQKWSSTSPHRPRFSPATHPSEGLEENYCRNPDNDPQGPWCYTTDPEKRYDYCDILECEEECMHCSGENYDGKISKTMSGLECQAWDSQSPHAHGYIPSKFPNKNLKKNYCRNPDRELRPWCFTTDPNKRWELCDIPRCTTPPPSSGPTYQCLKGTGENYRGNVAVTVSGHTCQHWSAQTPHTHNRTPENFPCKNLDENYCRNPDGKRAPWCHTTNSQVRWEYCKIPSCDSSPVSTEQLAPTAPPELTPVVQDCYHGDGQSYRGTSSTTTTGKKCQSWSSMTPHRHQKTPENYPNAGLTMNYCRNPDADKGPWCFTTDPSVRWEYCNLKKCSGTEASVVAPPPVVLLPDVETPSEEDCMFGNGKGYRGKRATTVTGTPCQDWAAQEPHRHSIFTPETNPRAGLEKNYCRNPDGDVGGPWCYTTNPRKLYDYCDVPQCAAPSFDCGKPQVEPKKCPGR
Plasminogen, sequence (P00747 581-810 limits assumed): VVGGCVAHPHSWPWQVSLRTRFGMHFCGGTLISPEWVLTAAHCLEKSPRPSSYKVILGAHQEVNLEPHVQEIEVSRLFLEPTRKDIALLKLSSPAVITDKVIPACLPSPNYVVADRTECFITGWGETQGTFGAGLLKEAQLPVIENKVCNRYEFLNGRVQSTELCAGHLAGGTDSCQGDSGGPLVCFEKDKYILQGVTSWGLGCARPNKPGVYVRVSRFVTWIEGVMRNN

[7] = biological target: Tissue-type plasminogen activator (Homo sapiens, UniProt P00750); assay: Inhibition of human tissue plasminogen activator
Tissue-type plasminogen activator, sequence (P00750 whole entry): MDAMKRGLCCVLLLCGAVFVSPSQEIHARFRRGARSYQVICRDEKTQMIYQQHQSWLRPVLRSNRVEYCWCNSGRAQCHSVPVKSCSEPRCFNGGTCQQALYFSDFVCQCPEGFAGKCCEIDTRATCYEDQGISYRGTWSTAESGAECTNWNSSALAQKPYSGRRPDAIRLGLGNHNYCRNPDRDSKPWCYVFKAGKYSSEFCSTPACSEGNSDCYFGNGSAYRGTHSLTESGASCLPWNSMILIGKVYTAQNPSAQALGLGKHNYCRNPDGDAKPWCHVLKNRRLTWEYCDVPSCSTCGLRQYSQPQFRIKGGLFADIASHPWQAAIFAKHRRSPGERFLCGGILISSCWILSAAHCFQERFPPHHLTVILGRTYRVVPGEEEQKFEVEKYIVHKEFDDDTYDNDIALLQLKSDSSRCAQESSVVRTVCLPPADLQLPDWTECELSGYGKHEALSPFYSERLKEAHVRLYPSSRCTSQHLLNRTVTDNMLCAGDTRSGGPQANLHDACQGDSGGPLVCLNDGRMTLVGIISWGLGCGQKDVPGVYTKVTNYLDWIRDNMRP

[8] = biological target: Urokinase-type plasminogen activator (Homo sapiens, UniProt P00749); assay: Inhibition of human urokinase
[9] = Permeability across Caco-2 cells; assay type: ADME, cell-based; settings: human, read-out: permeability
[10] = Clearance in dog at 0.5 mg/kg, iv; assay type: ADME, organism-based, Canis lupus familiaris; parameters: dose 0.5 mg/kg, route intravenous; settings: in vivo
Procedure, shortened: (§2)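 Dogs. Intravenous dose 0.5 mg/kg, used for clearance (L/kg/h), steady-state volume of distribution (L/kg) and iv half-life.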

[11] = Volume of distribution at steady state in dog at 0.5 mg/kg, iv; assay type: ADME, organism-based, Canis lupus familiaris; parameters: dose 0.5 mg/kg, route intravenous; settings: in vivo, read-out: Vdss; procedure, shortened: as §2
[12] = Half life in dog at 0.5 mg/kg, iv; assay type: ADME, organism-based, Canis lupus familiaris; parameters: dose 0.5 mg/kg, route intravenous; settings: in vivo; procedure, shortened: as §2
[13] = Half life in dog at 0.2 mg/kg, po; assay type: ADME, organism-based, Canis lupus familiaris; parameters: dose 0.2 mg/kg, route oral; settings: in vivo
[14] = Bioavailability in dog at 0.2 mg/kg, po; assay type: ADME, organism-based, Canis lupus familiaris; settings: in vivo; procedure, shortened: as §2
Coagulation factor X [15] = biological target: T1, Coagulation factor X; assay: Inhibition of human factor 10a in presence of tripeptide substrate at 25 degC
Coagulation factor X [16] = biological target: T1, Coagulation factor X; assay: Inhibition of human factor 10a in presence of tripeptide substrate at 37 degC

T1 sequence (P00742 41-179 limits assumed): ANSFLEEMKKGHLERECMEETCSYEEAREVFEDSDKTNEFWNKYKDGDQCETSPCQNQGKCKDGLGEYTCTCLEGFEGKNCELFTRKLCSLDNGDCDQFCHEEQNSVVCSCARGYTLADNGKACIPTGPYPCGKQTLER
T1 sequence (P00742 235-488 limits assumed): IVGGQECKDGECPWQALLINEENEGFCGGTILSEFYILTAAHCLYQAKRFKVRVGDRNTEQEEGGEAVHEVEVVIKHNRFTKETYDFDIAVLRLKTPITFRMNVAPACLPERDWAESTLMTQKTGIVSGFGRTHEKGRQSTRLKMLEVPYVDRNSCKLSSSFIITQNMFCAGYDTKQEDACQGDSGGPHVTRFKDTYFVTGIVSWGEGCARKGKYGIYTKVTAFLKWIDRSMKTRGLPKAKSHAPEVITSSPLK

CCOC(=O)N1C[C@H](NC(=O)c2ccc(-n3ccccc3=O)cc2)[C@H](NC(=O)c2ccc(Cl)s2)C1
Ki (Coagulation factor X [1]): 0.0075 µM
Ki (Coagulation factor X [2]): 0.03 µM
Ki [3]: > 21 µM
Ki (Coagulation factor X [4]): 0.0005 µM
CL (Liver microsomes): 0 nmol/mg/min
IC50 [5]: > 100 µM
Ki (Coagulation factor XI): 7.38 µM
Ki (Coagulation factor VII): > 11 µM
Ki [6]: > 20 µM
Ki (Plasma kallikrein): > 6 µM
Ki (Trypsin): > 5 µM
Ki (Prothrombin): 4.02 µM
Ki (Plasminogen): > 22 µM
Ki [7]: > 21 µM
Ki [8]: > 14 µM
Papp [9]: 2.5 ×10⁻⁶ cm/s
clearance [10]: 43.3 mL/min/kg
Vd [11]: 2.4 L/kg
half-life [12]: 1.4 h
half-life [13]: 2.7 h
bioavailability [14]: 25%
Ki (Coagulation factor X [15]): 0.00073 µM
Ki (Coagulation factor X [16]): 0.0026 µM

From ChEMBL document CHEMBL1149671, “Enantiopure five-membered cyclicdiamine derivatives as potent and selective inhibitors of factor Xa. Improving in vitro metabolic stability via core modifications” (Bioorg Med Chem Lett, 2007)
